Compound activity (PubChem)
beta cell repl: inducers of MIN6 beta-cell proliferation, primary screen, ATP luminescence, uHTS. AID 2380, 2010. MIN6 cells proliferation, ATPlite luminescence, 48 h; cells starved in 0.2% serum; 100% = growth in 10% serum. 0.29% of 330,000 active. proliferation, % at 10 µM;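 active means compounds whose signal lies at least 3.5 SD above the mean of all wells on their plate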;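 further: 0% = DMSO-treated cells in low-serum medium and 100% = 10% serum control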
UBC13 polyUb: UBC13 polyubiquitin chain formation inhibitors, primary screen, biochemical, TR-FRET, uHTS | 0.47% of 330,000 active | Ubiquitin-conjugating enzyme E2 N (Homo sapiens), P61088 | AID 485273, 2010 | inhibition, % at 20 µM; in the data active means inhibition above about 45%, passing the limit was not always enough; inconclusive means no clear call, values can overlap the other calls
Target sequence (P61088 whole entry, looked up): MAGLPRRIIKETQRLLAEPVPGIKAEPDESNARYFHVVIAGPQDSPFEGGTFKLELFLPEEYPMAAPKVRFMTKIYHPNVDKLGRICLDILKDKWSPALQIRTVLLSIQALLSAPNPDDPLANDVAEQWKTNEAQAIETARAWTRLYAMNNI
iPSC survival up: enhancers of single-cell hiPSC survival, primary screen, ATPlite luminescence | survival enhancement, % at 20 µM | 100% = ROCK inhibitor wells, 0% = DMSO | 0.044% of 360,000 active; in the data active means survival enhancement above about 18%;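 further: cells exposed to compounds for 16 hours before the ATP read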
Apaf1 inhib: inhibitors of human Apaf-1 apoptosome, primary screen, biochemical, DEVD-Rh110 fluorescence, uHTS; inhibition, % at 20 µM; 0.71% of 330,000 active; Apoptotic protease-activating factor 1 (Homo sapiens), O14727; reconstituted apoptosome caspase-3 activity; active means inhibition of at least 40% at 20 µM;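 further: plate controls were DMSO wells for no effect and DEVD-CHO caspase inhibitor wells for full effect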
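Material: biochemical Apaf-1 apoptosome reconstitution. Medium: Hepes buffer, pH 7.5. Also added: cytochrome c activation, bis-DEVD rhodamine 110 substrate. Timing: 30 min compound preincubation, 50 min activation, room temperature. Measured by: rhodamine 110 fluorescence at Ex 480/Em 540 nm.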
Exocytosis inh: LAMP-1 surface exposure blockers, TALL-104 cells – cell-based, flow cytometry, MLPCN library, primary screen; TALL-104 LAMP-1 surface exposure; cells stimulated with thapsigargin and PMA; 0.66% of 360,000 active; AID 651702, 2012; inhibition, % at 10 µM;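 active means inhibition above about 55%, limit read from the data; inconclusive means no clear call, values can overlap the other calls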
MPTP inh: mitochondrial permeability transition pore inhibitors, primary screen, biochemical, isolated mouse mitochondria, absorbance; Ca2+ swelling absorbance, 30 min; inhibition, % at 10 µM; 1.4% of 360,000 active;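 active means inhibition of 50% or more, scaled per plate between neutral and stimulator controls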;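 further: 0% = DMSO wells given calcium and 100% = 1 mM EGTA wells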
Rh123 counter: fluorescence retest of MPTP screen hits in isolated mitochondria, single concentration. inhibition, % at 10 µM. 78% of 5,000 active. membrane potential, Rhodamine 123 fluorescence. shares compounds with MPTP inh; in the data active means inhibition above about 22%;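 further: 0% = DMSO vehicle and 100% = positive control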
MPTP abs DR: mitochondrial permeability transition pore inhibitors, dose response, biochemical, absorbance, uHTS hits; shares compounds with MPTP inh; isolated mitochondria swelling; IC50, µM; 58% of 780 active; AID 651561, 2012; in the data active means IC50 below about 20 µM
MPTP cs DR: fluorescent counter-screen in isolated mitochondria, dose response, counter-screen for MPTP inhibitor project, biochemical, fluorescence, uHTS hits; shares compounds with MPTP inh; isolated mitochondria counterscreen, fluorescence read-out; IC50, µM; 49% of 780 active; AID 651564, 2012; in the data active means IC50 below about 80 µM
* hit, by the source's call; i = inactive; ? = inconclusive; . = not tested or not shown. Hits are enriched below; roughly 3% of the tested compounds scored in any of these assays.

SMILES	beta cell repl	UBC13 polyUb	iPSC survival up	Apaf1 inhib	Exocytosis inh	MPTP inh	Rh123 counter	others
C#CCOn1c(-n2nc(C)cc2C)nc2ccccc2c1=O	-4	0	0	-3	7	0	.
Cc1cccc(C(=O)NC(=S)NC(C)c2ccccc2)c1 (stereo not drawn)	-4	0	1	13	-14	0	.
O=C(Nc1ccc(OC(F)(F)F)cc1)N1CCc2nc(NCc3cccc(Oc4ccccc4)c3)ncc2C1	.	.	-3	.	2	92*	96*
Clc1cccc(N/N=C(\Cc2nc3ccccc3[nH]2)c2ccccc2)c1	0	-6	-1	-1	7	72*	70*
C/C=C/c1ccc(OCC(O)CN(C)Cc2ccc(SC)cc2)c(OC)c1 (stereo not drawn)	-7	22	0	19	34	2	.
O=C(Nc1nccs1)C1CCCN1/C=C/C(=O)C(F)(F)F (stereo not drawn)	-2	-8	-1	-5	0	1	.
Cc1cc2nc(-c3cccc(Cl)c3)c(Cc3cccc(Cl)c3)n2c(C)c1Br	.	.	0	.	6	0	.
O=c1[nH]c(C2CCN(S(=O)(=O)c3ccccc3F)CC2)nc2c1nnn2Cc1ccc(F)cc1	4	4	0	21	-6	-2	.
CCN(c1ccccc1)S(=O)(=O)c1cc(C(=O)Nc2ccc(Br)cc2)ccc1F	0	-8	-4	10	14	97*	89*
CCC(C)c1ccccc1N=Cc1ccc2c(c1)OCO2 (stereo not drawn)	0	5	0	6	9	71*	2	MPTP abs DR=>100;MPTP cs DR=>80
N#Cc1ccccc1S(=O)(=O)N1CCN(CC(=O)Nc2ccccc2C(=O)NC2CC2)CC1	6	3	0	-11	0	-3	.
COC(=O)CSc1nc(C)cc(C(F)(F)F)c1C#N	-1	7	-1	7	1	1	.
Cc1ccc(C)c(OCCCCn2cnc3ccccc3c2=O)c1	-3	2	3	3	0	-1	.
Oc1cccc(C(O)CNCc2ccc(-c3ccccc3)cc2)c1 (stereo not drawn)	-5	15	0	3	0	92*	-14	MPTP abs DR=4.2*;MPTP cs DR=51*
CCc1c(C(=O)Nc2cc(C)cc(C)c2)[nH]c(C)c1C(C)=O	-2	-2	4	11	2	79*	84*
C[C@H](NS(=O)(=O)c1c(Cl)cccc1Cl)C(=O)NNC(=O)COc1ccccc1F	1	-7	3	-6	24	0	.
CCOC(=O)C1=C(CC)Nc2ccccc2N=C1NC(=O)Nc1ccc(Cl)c(Cl)c1	-5	-6	-2	2	13	97*	62*
CCc1nc2ccc(C(=O)Nc3ccc(OC)c(OC)c3)cn2c1N(C)CCC(C)C	.	.	3	.	0	0	.
COc1cc(CN(C2CC2)S(=O)(=O)c2ccccc2Br)cc(OC)c1	.	.	0	28	4	0	.
COc1ccc(-c2ccc(C(=O)NCc3ccncc3)c3occc23)c(C)c1	.	.	3	.	8	92*	112*
C=CCN(C(=O)c1cccc(S(=O)(=O)N2CCN(C)CC2)c1)c1nc(-c2ccccc2)cs1	-3	18	-1	17	9	73*	6	MPTP abs DR=i;MPTP cs DR=76*
CC(c1ccccc1)n1c(SCC(=O)N2CC(=O)Nc3ccccc32)nc2ccccc2c1=O (stereo not drawn)	0	-12	0	16	18	1	.
CC(=O)c1c(C)[nH]c(C(=O)OCC(=O)Nc2ccc(Cl)cc2[N+](=O)[O-])c1C	0	2	2	11	-5	91*	93*
O=C(CN1CCN(S(=O)(=O)c2cccs2)CC1)N1CCCCC1	1	0	1	-8	1	-3	.
Cc1noc(C)c1C(=O)N(CC(=O)Nc1ccccc1Br)Cc1ccco1	-2	-2	-1	-7	2	-1	.
SMILES	beta cell repl	UBC13 polyUb	iPSC survival up	Apaf1 inhib	Exocytosis inh	MPTP inh	Rh123 counter	others
O=C(Nc1cccc(Cl)c1)N(CCCN1CCOCC1)Cc1ccccc1F	-3	0	2	-13	4	95*	95*
C1=C(c2ccc(-c3ccccc3)cc2)Nc2ncnn2C1c1ccco1 (stereo not drawn)	.	.	3	.	0	58*	9
COc1ccc(NS(=O)(=O)c2ccc(N3CCOCC3)c(NC(=O)c3ccc(F)cc3)c2)cc1	0	9	-1	5	0	73*	17	MPTP abs DR=>100;MPTP cs DR=>80
CN(c1cccc(NS(=O)(=O)c2ccccc2)c1)S(C)(=O)=O	-5	-3	0	6	-6	0	.
CCOc1ccc(NC(=O)CN(C)C(=O)c2ccc(COc3ccccc3)o2)cc1OCC	-1	-2	0	8	-3	2	.
O=C(CSc1nnc(Cn2nnc3ccccc32)o1)N(Cc1ccc(F)cc1)c1ccccc1	-4	4	-2	-10	0	85*	94*
Cc1cccc(C(=O)Oc2ccc(/C=N/NC(=O)c3ccc(O)cc3)cc2)c1	-5	9	0	13	38	0	.
Cc1ccc(NC(=O)CN(C)C(=O)COc2ccc(Br)cc2)cc1	.	.	-2	.	-2	0	.
COc1ccc(-c2coc3c(C(=O)NCc4ccc(OC)c(OC)c4)cccc23)c(C)c1	.	.	-3	.	8	98*	102*
Cc1ccc(-c2csc(NC(=O)CSc3nc(C)cs3)n2)cc1	-3	-11	8	23	2	70*	56*
CC(C)c1cccc(-c2csc(C(C)(O)c3ccc(F)c(F)c3)n2)c1 (stereo not drawn)	.	.	-2	.	0	3	.
COc1ccccc1CNC(=O)C1CCN(S(=O)(=O)c2ccc3nc4c(c(C(=O)O)c3c2)CCCC4)CC1	3	-11	0	-2	-2	-1	.
O=C(NCc1ccncc1)c1ccc(-c2ccc(F)c(F)c2)c2ccoc12	.	.	-2	.	-3	91*	87*
c1cncc(C2Nc3ccccc3-c3nc4ccccc4n32)c1 (stereo not drawn)	-3	9	-3	6	24	59*	88*
O=C(Nc1ccc(Cl)cc1)Nc1nnc(SCc2ccc(Cl)cc2)s1	-3	-26	1	0	1	85*	24*
c1coc(CNc2nc3nonc3nc2NCc2ccco2)c1	-6	-11	-2	7	6	96*	95*
CCc1ccccc1NC(=O)Nc1ccc2c(c1)OCO2	2	6	-2	-5	-13	5	.
CN(C)CCN(C(=O)c1cccs1)c1nc2cc3c(cc2s1)OCCO3	-4	7	0	5	0	0	.
COc1ccc(CC(=O)NCCS(=O)(=O)N2CCN(c3ccccc3)CC2)cc1OC	-4	-4	1	1	-4	-3	.
COc1ccc(NC(=O)CSc2ccccn2)cc1OC	-1	2	7	-5	-1	25	.
